An excerpt weighted towards active compounds, which were near 3.3% of everything screened.
FGF22 binding – binders of recombinant human FGF22 by thermal shift | AID 651658 | activity (Tm shift, normalised), % at 9.99 µM | hit rate 1.5% among 340,000 | SYPRO orange fluorescence; percent of sucrose octasulfate shift, DMSO zero;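 active = mean Tm shift, scaled 0 neutral to 100 positive control, at about 1.3% or above, every replicate too, limit read from the data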
Target sequence (Q9HCT0 whole entry, looked up): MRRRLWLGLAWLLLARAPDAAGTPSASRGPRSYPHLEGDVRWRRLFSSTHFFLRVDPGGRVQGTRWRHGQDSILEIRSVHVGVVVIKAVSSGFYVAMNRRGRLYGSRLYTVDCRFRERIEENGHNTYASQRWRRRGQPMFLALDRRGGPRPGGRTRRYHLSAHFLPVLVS
DENV2 CPE – inhibitors of DENV2 cytopathic effect. DENV2-infected cells, cytopathic effect rescue, plate reader. CPE inhibition, % at 9.99 µM. hit rate 1.7% among 350,000; in the data active = CPE inhibition above about 20%, passing the limit was not always enough; tested in BHK-21 cells
E-selectin induc – E-selectin induction on HUVECs. P16581. HUVEC E-selectin immunofluorescence imaging; normalized: neutral wells 0, TNF-alpha wells 100. AID 686992. hit rate 0.37% among 260,000. activation, % at 7.58 µM;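 active = mean E-selectin-positive cell signal at least 10% of the positive control, reached in at least 60% of replicates, without over 20% cell loss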
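System: HUVEC / Compound: single concentration / Signal: immunofluorescence imaging / Read-out: percent E-selectin-positive cells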
PglD DTNB – blocks C. jejuni PglD acetyltransferase activity; hit rate 0.098% among 360,000; inhibition, % at 12.5 µM; purified PglD enzyme, DTNB colorimetric CoA detection; in the data active = inhibition above about 16%, passing the limit was not always enough
Xi reactivation – reactivates the inactive X chromosome in mouse fibroblasts | XiGFP mouse fibroblasts, % GFP-positive cells imaging, 3 d; cells co-treated with 5-aza-dC sensitizer; scaled so ellipticine positive control = 100% | hit rate 0.055% among 360,000 | activation, % at 7.58 µM;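 active = mean normalized replicate activation at least 10% and every replicate at or above 10%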
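Assay system – SV40-immortalized XiGFP fibroblast cells, line 68-5-11 · Buffer or medium – DMEM supplemented with 5-aza-dC as sensitizing agent · Dosing – one concentration, pinned · Benchmarks – positive control ellipticine, 6 µM final · Times – 3 days compound exposure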
C2C12 statin – suppression of simvastatin myotoxicity. C2C12 myotubes + simvastatin, ATP luminescence, 48 h; scaled: DMSO 0, geranylgeraniol control 100. rescue of ATP level, % at 7.49 µM. hit rate 0.78% among 330,000. AID 602340;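 active = mean ATP rescue above about 67%, or every replicate alone reaching that limit, limit read from the data, passing the limit was not always enough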;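 note: myotubes were challenged with 10 µM simvastatin during compound exposure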
Large screens that a line does not name were inactive; ! = a repeat was not active.

Cc1ccccc1-c1nc2c(s1)CCc1onc(-c3ccc(Cl)cc3)c1-2	DENV2 CPE 105
CN1C(C(=O)NCc2ccc(OC(F)(F)F)cc2)CC2Cn3c(nc4ccccc43)C21 (stereo not given)	DENV2 CPE 32
C=CCc1cccc(CNc2c(C)n(C)n(-c3ccccc3)c2=O)c1O	none (no result: FGF22 binding, DENV2 CPE, E-selectin induc, Xi reactivation)
O=C(Nc1ccccc1F)N[C@@H]1C=C[C@H](CC(=O)N2CCCCC2)O[C@H]1CO	none
O=C1NC(CCc2ccccc2)C(=O)N1CCOc1cccc(Br)c1 (stereo not given)	FGF22 binding 43 (no result: E-selectin induc)
O=C(NN=Cc1ccccc1Cl)c1ccccc1	none (no result: C2C12 statin)
COc1ccc(NC(=O)N(C)C[C@@H]2Oc3c(NC(=O)c4ccc(-c5nccs5)cc4)cccc3C(=O)N([C@@H](C)CO)C[C@@H]2C)cc1	none (no result: C2C12 statin)
CO[C@H]1CN(C)C(=O)c2cc(NC(C)=O)ccc2OC[C@@H](C)N(C(=O)c2ccccc2)C[C@@H]1C	DENV2 CPE 24
CC(C)CNC(=O)CN(C1CCCCC1)S(=O)(=O)c1ccccc1	C2C12 statin 102 (no result: FGF22 binding, DENV2 CPE, Xi reactivation)
CCOC(=O)CSc1nc2ccccc2c(=O)n1CC	none (no result: FGF22 binding, DENV2 CPE, E-selectin induc, Xi reactivation, C2C12 statin)
CC(=O)Nc1ccc(S(=O)(=O)N2CCCCC2c2cccnc2)cc1 (stereo not given)	none (no result: FGF22 binding, DENV2 CPE, E-selectin induc, Xi reactivation)
C[C@H](CO)N1C[C@H](C)[C@@H](CN(C)Cc2ccc3c(c2)OCO3)Oc2ccc(NS(=O)(=O)c3ccc(F)cc3)cc2CC1=O	C2C12 statin 150
CCOC(=O)C1=C(C)N(CCCC(=O)O)C(=O)NC1c1ccc([N+](=O)[O-])cc1 (stereo not given)	DENV2 CPE 102
C[C@H](CO)N1C[C@H](C)[C@H](CN(C)CC2CC2)Oc2c(cccc2N(C)C)C1=O	DENV2 CPE 44
CC(C)NC(=O)N(C)C[C@@H]1Oc2ccc(N(C)C)cc2C(=O)N(C)C[C@@H]1C	none (no result: FGF22 binding, DENV2 CPE, E-selectin induc, PglD DTNB, C2C12 statin)
O=C(CN1CCOCC1)NCC[C@H]1CC[C@@H](NC(=O)Nc2ccc(Cl)cc2)[C@H](CO)O1	none
O=C(c1ccccc1)N1CC(=O)N2[C@H](CO)[C@H](c3ccc(C#CCC4CCCC4)cc3)[C@@H]2C1	DENV2 CPE 20.9 (no result: FGF22 binding, PglD DTNB, C2C12 statin)
C[C@H](CO)N1C[C@H](C)[C@@H](CN(C)Cc2cccnc2)OCc2ccccc2-c2c(n(C)c3ccccc23)C1=O	none (no result: C2C12 statin)
CSCCC(NS(=O)(=O)c1cccs1)C(=O)NCc1ccccc1 (stereo not given)	DENV2 CPE 36 (no result: PglD DTNB, C2C12 statin)
C[C@@H]1CN([C@H](C)CO)C(=O)c2cccc(NC(=O)NC3CCCCC3)c2O[C@H]1CN(C)S(C)(=O)=O	none (no result: E-selectin induc)
C/C=C/c1ccc([C@H]2[C@@H](CO)N3CCCCN(C(=O)Nc4ccc(OC)cc4)C[C@@H]23)cc1	DENV2 CPE 30 (no result: C2C12 statin)
C[C@H](CO)N1C[C@H](C)[C@@H](CN(C)C(=O)Nc2ccccc2)Oc2ccc(NC(=O)CCCCCC(=O)Nc3ccccc3N)cc2C1=O	none (no result: FGF22 binding, DENV2 CPE, PglD DTNB, C2C12 statin)
CC(C)CC#Cc1ccc([C@@H]2[C@H]3CN(C(=O)Nc4ccccc4)CCCCN3[C@H]2CO)cc1	DENV2 CPE 33 (no result: C2C12 statin)
O=C(c1ccccc1F)N1C[C@@H]2[C@H](c3ccccc31)[C@@H](CO)N2Cc1ccc2c(c1)OCO2	none
CN(C)C(=O)C[C@@H]1CC[C@@H](NC(=O)c2ccc(F)cc2)[C@H](CO)O1	DENV2 CPE 45
O=C1O[C@@H](c2ccccc2)[C@@H](c2ccccc2)N2[C@@H](c3ccccc3OCCO)[C@]3(C(=O)Nc4ccc(C#CCCO)cc43)[C@@H](C(=O)O)[C@H]12	FGF22 binding 16 (no result: E-selectin induc, Xi reactivation, C2C12 statin)
O=C(Nc1ccc(N2CCOCC2)c(F)c1)c1cccs1	none
O=C(Cn1cc(COc2c(Br)cc(F)cc2Br)nn1)c1ccc(O)cc1	none
COc1ccc(C(=O)Nc2ccc(OCc3ccccc3)cc2)cc1[N+](=O)[O-]	none (no result: FGF22 binding, DENV2 CPE, E-selectin induc, Xi reactivation)
CC(C)NC(=O)N(C)C[C@@H]1Oc2ccc(NC(=O)Cc3cn(C)c4ccccc34)cc2C(=O)N([C@H](C)CO)C[C@H]1C	DENV2 CPE 52, E-selectin induc 49, PglD DTNB 26
C[C@@H]1CN([C@@H](C)CO)C(=O)c2cc(NC(=O)NC3CCCCC3)ccc2O[C@@H]1CN(C)Cc1ccc(C(=O)Nc2ccccc2N)cc1	none (no result: PglD DTNB, C2C12 statin)

Assay outcomes from PubChem BioAssay.
